MrgX1 allo act: allosterically activates human MrgX1 receptor signaling; B-score at 10 µM; hit rate 0.63% among 310,000; MrgX1-HEK293, Fluo-4 calcium flux, FDSS; active compounds read high; AID 588675;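 active = plate-corrected calcium response at least 3 library SD above typical, normal starting fluorescence, not activating the receptor alone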;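 note: compound read alongside a low EC10 to EC30 dose of BAM8-22 agonist; peak minus trough fluorescence over baseline measured at the second addition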
Target sequence (Q96LB2 whole entry, looked up): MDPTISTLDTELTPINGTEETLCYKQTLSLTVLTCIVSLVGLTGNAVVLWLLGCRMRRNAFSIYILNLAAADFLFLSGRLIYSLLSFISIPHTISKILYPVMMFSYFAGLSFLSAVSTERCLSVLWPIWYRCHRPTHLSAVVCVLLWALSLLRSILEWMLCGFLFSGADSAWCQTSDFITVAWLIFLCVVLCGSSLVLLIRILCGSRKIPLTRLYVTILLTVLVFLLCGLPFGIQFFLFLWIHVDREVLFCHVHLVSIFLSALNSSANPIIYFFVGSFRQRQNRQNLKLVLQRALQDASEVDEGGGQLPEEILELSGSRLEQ
MrgX1 antagonist: antagonists of human MrgX1 receptor | Q96LB2 | MRGX1-HEK293 calcium flux, Fluo-4, BAM8-22 antagonism; active compounds read low | B-score at 10 µM | hit rate 1.3% among 310,000;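 active = calcium-response B-score plate-corrected more than 3 library SD below zero, starting fluorescence within 5 deviations, no agonist response on first addition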;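 note: peak minus trough fluorescence over baseline after final BAM8-22 challenge near maximal dose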
RGS4 act: RGS4 potentiation or activation | hit rate 0.92% among 310,000 | B-score at 10 µM | HEK293 M3R/inducible RGS4, carbachol calcium flux Fluo4; active compounds read low;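 active = B-score of the integrated calcium signal more than 4 SD below the library mean, with starting fluorescence not abnormally high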;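 note: negative B-score means reduced calcium response which marks RGS4 activation or potentiation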
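test system = M3R-expressing HEK293 line, RGS4 induced by doxycycline | probe or stimulus = carbachol at ECmax as muscarinic agonist stimulus | timing = dye loading 30 min 37 °C, buffer rest 30 min RT | signal = calcium dye Fluo4 fluorescence | evaluation = B score from integrated fluorescence ratio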
RGS4 block: human RGS4 inhibition; P49798; HEK293 M3R/RGS4 inducible, Fluo-4 calcium flux; active compounds read high; triggered by carbachol at its EC20; B-score at 10 µM; hit rate 0.45% among 310,000;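 active = B-score, a plate-corrected calcium signal, over three deviations above library mean, with baseline fluorescence within five deviations of library mean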;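 note: RGS4 expression induced by doxycycline in cells with stable M3 receptor; B-score is computed from the integrated fluorescence ratio over baseline after carbachol; higher B-score means a larger calcium signal and so more RGS4 inhibition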
Target sequence (P49798 whole entry, looked up): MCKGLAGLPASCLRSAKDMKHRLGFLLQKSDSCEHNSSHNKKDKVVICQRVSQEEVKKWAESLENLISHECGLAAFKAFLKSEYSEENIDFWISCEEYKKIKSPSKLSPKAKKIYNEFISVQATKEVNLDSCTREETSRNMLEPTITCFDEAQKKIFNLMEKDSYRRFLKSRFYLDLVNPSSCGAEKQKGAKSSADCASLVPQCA
MrgX1 ag: agonists of human MrgX1 receptor; MrgX1-HEK293 cells, Fluo-4 calcium fluorescence, agonist mode; active compounds read high; B-score at 10 µM; hit rate 0.44% among 310,000; AID 588627;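 active = calcium response B-score plate-corrected fluorescence ratio at least 3 library SD, with starting fluorescence B-score inside 5 SD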
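Assay system: stable human MrgX1 HEK293 cell line. Quantity: 15,000 cells per well. Schedule: cells plated overnight, dye loaded 0.5 h 37 °C, 0.5 h room temperature. Detection: Fluo-4 NW calcium-flux fluorescence, kinetic read. Read-out basis: peak-minus-minimum fluorescence over baseline, converted to B scores. Control set: positive and negative control wells on each plate.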
* = called active by the depositor. This is a sample that favours compounds with a hit; in the whole collection about 3.5% have one here.

`COc1ccccc1CCNC(=O)CCC(=O)N1CC2C[C@@H](C1)Cn1c2cccc1=O` gave MrgX1 allo act inactive, MrgX1 antagonist inactive, RGS4 act inactive, RGS4 block inactive and MrgX1 ag inactive.
`O=P(NCc1ccccc1)(Oc1ccccc1)Oc1ccccc1` gave MrgX1 allo act inactive, MrgX1 antagonist inactive, RGS4 act inactive, RGS4 block inactive and MrgX1 ag inactive.
`CCOc1cccc(N2C(=O)/C(=C/c3ccco3)C(=O)NC2=S)c1` gave MrgX1 allo act inactive, MrgX1 antagonist inactive, RGS4 act inactive, RGS4 block inactive and MrgX1 ag inactive.
Screening CN1CCc2nc(SCC(=O)OC(C)(C)C)c(C#N)cc2C1 returned MrgX1 allo act inactive, MrgX1 antagonist inactive, RGS4 act inactive, RGS4 block inactive and MrgX1 ag inactive.
`CC(=O)O[C@H]1CC[C@@]2(C)[C@H](C1)C(=O)C[C@H]1[C@@H]3CC[C@@H]4[C@@H](CN5C[C@@H](C)CC[C@H]5[C@@]4(C)O)[C@@H]3C[C@@H]12` gave MrgX1 allo act inactive, MrgX1 antagonist inactive, RGS4 act -7*, RGS4 block inactive and MrgX1 ag inactive.
CCC1C=CC=CC[C@H](C)[C@@H](O)[C@](C)(O)C(=O)[C@@H](C)[C@H](O)[C@@H](C)C(=O)[C@H](C)[C@@H](O)[C@H](C)C=CC(=O)OC2[C@@H](C)C(CC1)OC1(CC[C@@H](C)C(C[C@H](C)O)O1)[C@@H]2C (stereo partly specified) was read as MrgX1 allo act inactive, MrgX1 antagonist -4.8* and MrgX1 ag inactive.
`c1ccc(-c2cc(-c3ccccc3)[n+](-c3ccccc3)c(-c3ccccc3)c2)cc1` gave MrgX1 allo act 15*, MrgX1 antagonist inactive, RGS4 act -7.8*, RGS4 block inactive and MrgX1 ag inactive.
For CN1C(=O)C(=Cc2ccccc2OCc2ccccc2Cl)C(=O)N(C)C1=O the results were MrgX1 allo act inactive, MrgX1 antagonist inactive, RGS4 act inactive, RGS4 block inactive and MrgX1 ag inactive.
For CCN(CC(=O)Nc1ccc(C#N)c(Cl)c1)CC(=O)NC(C)(C)C the results were MrgX1 allo act inactive, MrgX1 antagonist inactive, RGS4 act inactive, RGS4 block inactive and MrgX1 ag inactive.
`C#C[C@@]1(O)CCC2C3CCC4=C/C(=N/OCC(=O)NC(C(=O)NC(CC(C)C)C(=O)O)C(C)C)CC[C@]4(C)C3CC[C@@]21C` (stereo partly specified) gave MrgX1 allo act inactive, MrgX1 antagonist inactive, RGS4 act inactive, RGS4 block inactive and MrgX1 ag inactive.
Screening Cc1ccc(-c2cc(-c3ccccc3)cc(-c3ccccc3)[n+]2-c2ccc(C(=O)O)cc2)cc1 returned MrgX1 allo act inactive, MrgX1 antagonist inactive, RGS4 act inactive, RGS4 block inactive and MrgX1 ag inactive.
`Oc1ccc(-[n+]2c(-c3ccccc3)cc(-c3ccccc3)cc2-c2ccccc2)cc1` gave MrgX1 allo act 12*, MrgX1 antagonist -7.9*, RGS4 act -7.2*, RGS4 block inactive and MrgX1 ag inactive.
c1ccc(P(c2ccccn2)c2ccccn2)cc1 was read as MrgX1 allo act inactive, MrgX1 antagonist inactive, RGS4 act inactive, RGS4 block inactive and MrgX1 ag inactive.
For COC(=O)C(O)(c1ccc(N(C)C(=O)c2cccs2)cc1)C(F)(F)F (stereo unspecified) the results were MrgX1 allo act inactive, MrgX1 antagonist inactive, RGS4 act inactive, RGS4 block inactive and MrgX1 ag inactive.
For O=[N+]([O-])c1ccc(-[n+]2c(-c3ccccc3)cc(-c3ccccc3)cc2-c2ccccc2)cc1 the results were MrgX1 allo act 8.4*, MrgX1 antagonist inactive, RGS4 act inactive, RGS4 block inactive and MrgX1 ag inactive.
CCOc1ccc(N2C(=O)CC(=O)NC2=O)cc1 was read as MrgX1 allo act inactive, MrgX1 antagonist inactive, RGS4 act inactive, RGS4 block inactive and MrgX1 ag inactive.
`O=C1/C(=C\c2ccccc2)C2OCC=C3CN4CCC56c7ccccc7N1C5C2C3CC46` (stereo unspecified) gave MrgX1 allo act inactive, MrgX1 antagonist -6.6*, RGS4 act inactive, RGS4 block inactive and MrgX1 ag inactive.
CCN(CC)C(=O)c1ccc2c(c1)C1C=CCC1C(C(=O)O)N2 (stereo unspecified) was read as MrgX1 allo act inactive, MrgX1 antagonist inactive, RGS4 act inactive, RGS4 block inactive and MrgX1 ag inactive.
For NC1CCc2cc(O)c(O)cc2C1 (stereo unspecified) the results were MrgX1 allo act inactive, MrgX1 antagonist inactive and MrgX1 ag inactive.
For Cc1cc(Oc2ccc(C(F)(F)F)cc2[N+](=O)[O-])c2c3c(c(=O)oc2c1)CCC3 the results were MrgX1 allo act inactive, MrgX1 antagonist inactive, RGS4 act inactive, RGS4 block inactive and MrgX1 ag inactive.
Cc1cc(N=Nc2ccccc2C)ccc1N was read as MrgX1 allo act inactive, MrgX1 antagonist inactive and MrgX1 ag inactive.
O=P(Nc1cccnc1)(Oc1ccccc1Cl)Oc1ccccc1Cl was read as MrgX1 allo act inactive, MrgX1 antagonist inactive, RGS4 act -8.4*, RGS4 block inactive and MrgX1 ag inactive.
For COC(=O)C1=C(c2ccc(S(C)(=O)=O)cc2)C[C@@H]2CC[C@H]1N2C(=O)NCCO the results were MrgX1 allo act inactive, MrgX1 antagonist inactive, RGS4 act inactive, RGS4 block inactive and MrgX1 ag inactive.
`O=[N+]([O-])c1cc(F)c(N2CCCCCC2)cc1N1CCNCC1` gave MrgX1 allo act inactive, MrgX1 antagonist -5.2*, RGS4 act inactive, RGS4 block inactive and MrgX1 ag inactive.
For CN1CCN(Cc2cc(C(C)(C)C)c(O)c(C(C)(C)C)c2)CC1 the results were MrgX1 allo act inactive, MrgX1 antagonist -5.2*, RGS4 act inactive, RGS4 block inactive and MrgX1 ag inactive.
For Cc1ccccc1N1C(=O)NC(=O)/C(=C\c2ccc3c(c2)CCCN3Cc2ccccc2)C1=O the results were MrgX1 allo act inactive, MrgX1 antagonist inactive, RGS4 act inactive, RGS4 block inactive and MrgX1 ag 32*.
`O=C1OC(c2ccc([N+](=O)[O-])cc2)=N/C1=C/N1CC2CC(C1)c1cccc(=O)n1C2` (stereo unspecified) gave MrgX1 allo act inactive, MrgX1 antagonist inactive, RGS4 act inactive, RGS4 block inactive and MrgX1 ag 57*.
For CCCCc1nc(N2CCNCC2)c(C#N)c2c1CSC(C)(C)C2 the results were MrgX1 allo act inactive, MrgX1 antagonist inactive, RGS4 act inactive, RGS4 block inactive and MrgX1 ag inactive.
